Compound activity as filed in PubChem.
Rows were chosen to be rich in hits. Some 6.3% of all compounds tested hit in one or more screens of this group.
PostGolgi ctrl = inhibits growth of the yeast control strain; efflux-deficient yeast background strain, growth absorbance A615, 16 h; inhibition, % at 10 µM; hit rate 5% among 98,000; AID 738
PostGolgi yeast = growth inhibition of a yeast mutant, post-Golgi transport screen; post-Golgi transport phenotypic cell assay; inhibition, % at 10 µM; hit rate 0.9% among 98,000; AID 739;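 also: yeast cells grown in 1536-well plates; yeast grown about 18 h at 30C before absorbance read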
E coli WT exp = E. coli BW25113 growth inhibition, expanded screen | OD600 absorbance | growth inhibition, % at 100 µM | hit rate 0.15% among 98,000;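 active = growth inhibition above about 50% at one test dose, limit read from the data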;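 also: growth measured after 20 h incubation at 37 °C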
Ecoli tolC = blocks growth of E. coli BW25113 tolC mutant | hit rate 2.2% among 65,000 | OD615 | growth inhibition, % at 10 µM (by protocol) | AID 573;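 active = growth inhibition at or above a cutoff equal to the mean over every tested compound plus 3 SD, cut at about 60% in these data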;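 also: growth measured after 20 h incubation at 37 °C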
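Test system: E. coli BW25113 ΔtolC::kan bacteria; incubation: 37 °C, 20 h exposure; medium: LB broth supplemented with 50 µg/mL kanamycin; read-out basis: percent growth inhibition; signal: A615 absorbance measurement; compound: 10 µM final, single dose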
* = called active by the depositor; x = not tested or not shown. Rule as the data show it, unless noted: active = inhibition above about 30%; inactive = the rest.

SMILES	PostGolgi ctrl	PostGolgi yeast	E coli WT exp	Ecoli tolC
O=C(O)c1ccc2c(c1)C(=O)N(c1ccc(Cl)cn1)C2=O	16	-4	-5	-15
Cc1onc(-c2ccccc2Cl)c1C(=O)Nc1nnc(-c2ccc(Cl)cc2Cl)s1	-1	-4	-14	x
Cc1sc2nc(SCC(=O)C(C)(C)C)n(Cc3ccco3)c(=O)c2c1C	39*	2	-15	x
Cc1cccc(-n2ncc3c(NCCCN4CCCC4=O)ncnc32)c1	5	-11	5	x
CC(C)(C)c1ccc(C(=O)NNC(=O)Cc2cccc3ccccc23)cc1	40*	-1	8	x
O=C(NC(=S)Nc1ccc(N2CCCCC2)cc1)c1ccco1	4	-1	4	x
O=C(CSc1nc2ccccc2s1)N1c2ccccc2Sc2ccc(Cl)cc21	1	-11	-15	x
c1ccc(CSc2nnc(-c3c[nH]c4ccccc34)o2)cc1	24	-4	-11	-2
Cc1onc(-c2ccccc2Cl)c1C(=O)Nc1nnc(-c2ccc(F)cc2)s1	35*	18	-10	44
C=CCn1c(SCC(=O)c2ccc(OC)cc2)nnc1C(C)NC(=O)c1cccs1 (stereo unspecified)	15	-9	-2	12
O=[N+]([O-])c1ccc(Sc2nc3ccccc3o2)c([N+](=O)[O-])c1	91*	5	23	x
COc1ccc(-c2c(C)nn(-c3ccccc3)c2N)cc1	38*	1	5	x
CCN(CC)CCN1C(=O)C(=O)/C(=C(/O)c2cccc(OC)c2)C1c1ccccn1 (stereo unspecified)	1	5	0	-16
O=S(=O)(Nc1nc2ccccc2nc1NCc1ccco1)c1cccs1	-1	-13	4	81*
O=C(NCc1ccco1)c1cnn2c(C(F)(F)F)cc(-c3cccs3)nc12	14	3	-7	2
N#Cc1ccc(Oc2ccc(/C=N/O)cn2)cc1	3	8	13	x
COc1ccnc(N=CNOCc2ccc(F)cc2Cl)c1C#N	6	-3	-1	x
CNc1ccc(C(O)(C(F)(F)F)C(F)(F)F)cc1C(O)(C(F)(F)F)C(F)(F)F	11	-2	1	62*
O=C(c1cc(-c2cccc(O)c2)on1)N1CCN(C(c2ccccc2)c2ccccc2)CC1	-9	-1	-2	28
O=C(NC(=S)Nc1cccc(Cl)c1N1CCCCC1)c1cccs1	52*	6	-13	x
CC(C)Cn1c(=O)c(C(=O)NCc2ccccn2)c(O)c2ccccc21	31*	-5	13	-3
Cc1cccc(C)c1N(CC(O)Cn1c2ccccc2c2ccccc21)S(C)(=O)=O (stereo unspecified)	16	-5	-18	x
CCc1nc(N2CCN(Cc3ccc4c(c3)OCO4)CC2)c2oc3ccccc3c2n1	15	12	-24	x
CCc1cc(N2CCOCC2)cc2c1[nH]c1ccccc12	36*	-11	-1	-13
COc1ccc(N/C(=C(/C(Cl)=C(Cl)Cl)[N+](=O)[O-])n2nnc3ccccc32)cc1OC	6	-3	7	x
SMILES	PostGolgi ctrl	PostGolgi yeast	E coli WT exp	Ecoli tolC
COC(=O)c1ccccc1NC(=O)CN1CCN(C23CC4CC(CC(C4)C2)C3)CC1	14	-5	17	-3
CCn1c2ccccc2c2cc(C3C(C#N)=C(N)Oc4n[nH]c(COC)c43)ccc21 (stereo unspecified)	13	6	0	71*
C=CCN1C(=O)CSC1=Nc1cccc(O)c1	-4	-4	5	-1
CCOc1ccc(-c2[nH]ncc2Oc2cccc(OC)c2)c(O)c1	75*	86*	15	99*
Clc1cccc(Cl)c1Cn1cnc2c(N3CCCCCC3)ncnc21	34*	1	-8	42
O=C(CSc1ncn(-c2ccccc2)n1)Nc1nccs1	10	-4	-2	x
Cc1ccc(NC(=O)OCC(F)(F)C(F)F)cc1NC(=O)OCC(F)(F)C(F)F	9	3	9	5
CC(=O)N1CCCc2cc(S(=O)(=O)Nc3ccc4c(c3)OCO4)ccc21	33*	2	0	1
O=C(CSc1nc(C2CC2)nc2ccccc12)N1c2ccccc2Sc2ccccc21	18	23	-17	x
Cc1onc(-c2ccccc2Cl)c1C(=O)N1CCN(c2ccccc2)CC1	39*	0	5	11
N#CCCn1c(C2CCCCC2)nc2ccccc21	0	-12	4	x
c1nnc(NC2=NCCC2)s1	-2	-3	7	x
CC(C)N(Cc1nc(-c2ccc(Cl)cc2)no1)C(=O)c1cccs1	27	-4	-1	68*
COC(=O)c1sccc1-c1ccc(C(=O)Nc2cccc(Cl)c2)o1	46*	-2	-10	x
O=C1[C@H]2[C@@H](C(=O)N1c1cc(Cl)cc(Cl)c1)[C@]1(C(=O)Nc3ccccc31)N1CCC[C@@H]21	25	-2	11	80*
Cc1nn2c([nH]c(=O)c3ccccc32)c1C=O	5	-2	5	x
CSc1nnc2n(C)c3c(c(=O)n12)C1(CCCC1)Cc1ccccc1-3	38*	1	-1	20
CCOC(=O)c1c(NC(=O)CN(CC)CC)sc2c1CCN(C(=O)OCC)C2	21	-3	1	18
CCN1/C(=C2\OC(=S)N(C)C2=O)Sc2ccccc21	8	-2	3	x
C=CCOC(=O)Nc1c(C(=O)OC)[nH]c2ccc(Cl)cc12	7	-4	-9	-10
Cc1nn(Cc2ccccc2)c(N)c1C#N	-8	-5	4	-7
CCOc1ccc(NC(=O)C/C(N)=N/O)cc1	-4	35*	8	-15
COc1ccc(C)cc1NC(=O)C(=O)NNC(=O)c1ccco1	12	1	1	x
O=C(CCl)Nc1cccn2ncnc12	5	7	19	x
Cc1cc(C2N=C(N)Nc3nc4ccccc4n32)c(C)n1-c1ccccc1Cl (stereo unspecified)	13	9	10	61*
SMILES	PostGolgi ctrl	PostGolgi yeast	E coli WT exp	Ecoli tolC
CC(C)COc1ccc(/C=C2/Sc3ccccc3C2=O)cc1	3	-2	-18	x
CC1=C/C(=N\OS(=O)(=O)c2ccccc2)C(C)=CC1=O	48*	36*	-5	x
COc1ccc(-c2cc3nc4c(c(N5CCC6(CC5)OCCO6)n3n2)CCCC4)cc1	x	x	x	65*
O=C(NCc1ccco1)c1cc2sccc2n1Cc1ccccc1	x	x	x	77*
CCOC(=O)N1CCC(NC(=O)CC(NS(=O)(=O)c2ccc(Cl)cc2)c2ccco2)CC1 (stereo unspecified)	8	17	-3	24
CC(=O)c1cccc(NC(=O)C2CCN(S(=O)(=O)c3ccccc3)CC2)c1	34*	-4	3	x
Cc1[nH]n2c(=O)cc(C(C)(C)C)nc2c1-c1ccccc1	6	-3	11	100*
COC(=O)/C(=C\C(=O)c1ccccc1)Nc1cccc(C(F)(F)F)c1	-2	0	14	x
Cc1ccc(-c2nc(C#N)c(NCCc3ccccn3)o2)cc1	33*	0	-1	4
O=c1ccn(-c2cccc(C(F)(F)F)c2)nc1-c1ccn(-c2cccc(Cl)c2)n1	50*	10	-7	x
CCN(CC)C(=O)Nc1cnc2ccccc2c1	33*	3	-1	-11
